In ChEMBL document CHEMBL4043093, “2-Oxo-3, 4-dihydropyrimido[4, 5-d]pyrimidinyl derivatives as new irreversible pan fibroblast growth factor receptor (FGFR) inhibitors” (Eur J Med Chem, 2017) one finds Activity data, which are given here for one compound.

In assay [1] the test system is Tyrosine-protein kinase ABL1 (Homo sapiens), P00519 [Q252H]. In words: Inhibition of human non-phosphorylated ABL1 Q252H mutant (S229 to K512 residues) expressed in HEK293 cells assessed as residual activity at 1000 nM after 30 mins by Kinomescan method relative to control. Format: cell-based. In short, it runs like this:
(§1)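 KINOMEscan binding panel of 456 kinases, with the test compound at a single concentration of 1 µM. Read-out is Percent Control.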

In assay [2] the target is AP2-associated protein kinase 1 (Homo sapiens) (UniProt Q2M2I8). In words: Inhibition of human wild-type AAK1 (G25 to L333 residues) expressed in Escherichia coli BL21 assessed as residual activity at 1000 nM after 30 mins by Kinomescan method relative to control. Put shortly: (§2)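 Single-point screen at a fixed 1 µM, run within a 456-kinase DiscoveRx KINOMEscan panel. Each kinase's read-out is Percent Control, i.e. signal relative to a control without compound. Hits were scored by a Percent Control < 35 cut-off, and an S(35) selectivity score was calculated across the non-mutant kinases.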

Assay [3] addresses Protein-tyrosine kinase 6 (Homo sapiens) (UniProt Q13882). In words: Inhibition of wild-type human partial length BRK (L166 to T451 residues) expressed in Escherichia coli BL21 assessed as residual activity at 1000 nM after 30 mins by Kinomescan method relative to control.
The target in assay [4] is Phosphatidylinositol 4,5-bisphosphate 3-kinase catalytic subunit beta isoform (Homo sapiens) (UniProt P42338). In words: Inhibition of wild-type human partial length PIK3CB (P118 to S1070 residues) expressed in HEK293 cells assessed as residual activity at 1000 nM after 30 mins by Kinomescan method relative to control. Format: cell-based.
Phosphatidylinositol 4,5-bisphosphate 3-kinase catalytic subunit beta isoform (Homo sapiens), sequence (P42338 whole entry, looked up, the tested form may be a part, canonical isoform): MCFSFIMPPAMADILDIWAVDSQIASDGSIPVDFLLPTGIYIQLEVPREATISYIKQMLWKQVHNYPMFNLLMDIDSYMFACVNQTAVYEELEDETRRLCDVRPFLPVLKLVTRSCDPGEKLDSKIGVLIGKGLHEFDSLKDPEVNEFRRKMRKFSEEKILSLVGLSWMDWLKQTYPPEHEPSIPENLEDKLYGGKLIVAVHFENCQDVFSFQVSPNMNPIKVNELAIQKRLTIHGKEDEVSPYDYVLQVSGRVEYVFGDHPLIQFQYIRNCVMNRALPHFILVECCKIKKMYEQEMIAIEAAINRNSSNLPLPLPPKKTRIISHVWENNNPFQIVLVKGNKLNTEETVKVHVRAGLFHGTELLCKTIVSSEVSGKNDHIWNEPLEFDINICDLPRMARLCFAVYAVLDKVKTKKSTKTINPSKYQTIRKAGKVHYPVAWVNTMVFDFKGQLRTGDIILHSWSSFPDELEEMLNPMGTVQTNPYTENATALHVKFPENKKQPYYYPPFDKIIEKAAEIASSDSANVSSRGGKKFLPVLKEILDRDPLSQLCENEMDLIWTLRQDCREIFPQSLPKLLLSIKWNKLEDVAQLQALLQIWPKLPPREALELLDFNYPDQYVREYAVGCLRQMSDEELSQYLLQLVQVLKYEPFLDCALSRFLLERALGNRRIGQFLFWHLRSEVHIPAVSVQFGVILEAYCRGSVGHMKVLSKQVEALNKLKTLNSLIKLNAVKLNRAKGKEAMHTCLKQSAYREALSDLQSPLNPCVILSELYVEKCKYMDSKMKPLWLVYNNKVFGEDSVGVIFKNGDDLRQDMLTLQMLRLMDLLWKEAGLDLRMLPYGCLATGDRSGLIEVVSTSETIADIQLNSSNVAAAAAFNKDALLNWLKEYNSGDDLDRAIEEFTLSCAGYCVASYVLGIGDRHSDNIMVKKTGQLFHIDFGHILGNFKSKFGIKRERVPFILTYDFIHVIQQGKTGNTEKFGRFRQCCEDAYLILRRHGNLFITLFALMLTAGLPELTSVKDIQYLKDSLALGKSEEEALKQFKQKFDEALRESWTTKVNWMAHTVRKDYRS
The target in assay [5] is cAMP-dependent protein kinase catalytic subunit alpha (Homo sapiens) (UniProt P17612). Nature of the assay: Inhibition of wild-type human partial length PKAC-alpha (G10 to F351 residues) expressed in Escherichia coli BL21 assessed as residual activity at 1000 nM after 30 mins by Kinomescan method relative to control.
The subject of assay [6] is Receptor-type tyrosine-protein kinase FLT3 (Homo sapiens), P36888 [R834Q]. In words: Inhibition of human partial length FLT3 R834Q mutant (V592 to Y969 residues) expressed in HEK293 cells assessed as residual activity at 1000 nM after 30 mins by Kinomescan method relative to control. Format: cell-based. Put shortly: as §1
The target of assay [7] is Serine/threonine-protein kinase MRCK alpha (Homo sapiens) (UniProt Q5VT25). Nature of the assay: Inhibition of wild-type human partial length MRCKA (L57 to V418 residues) expressed in Escherichia coli BL21 assessed as residual activity at 1000 nM after 30 mins by Kinomescan method relative to control.
Assay [8] addresses Mitogen-activated protein kinase kinase kinase kinase 3 (Homo sapiens) (UniProt Q8IVH8). Nature of the assay: Inhibition of wild-type human partial length MAP4K3 (M1 to D301 residues) expressed in Escherichia coli BL21 assessed as residual activity at 1000 nM after 30 mins by Kinomescan method relative to control.
Assay [9] has as its system Tyrosine-protein kinase ABL1 (Homo sapiens), P00519 [F317I]. In words: Inhibition of human phosphorylated ABL1 F317I mutant (S229 to K512 residues) expressed in HEK293 cells assessed as residual activity at 1000 nM after 30 mins by Kinomescan method relative to control. It counts as cell-based. Put shortly:
as §2

Assay [10] deals with Cyclin-dependent kinase 4/cyclin D1 (Homo sapiens) (UniProt P11802+P24385). In words: Inhibition of wild-type human full length CDK4/cyclinD1 (M1 to E303 residues) expressed in HEK293 cells assessed as residual activity at 1000 nM after 30 mins by Kinomescan method relative to control. Format: cell-based. In short, it runs like this:
as §2

The target of assay [11] is Casein kinase I isoform epsilon (Homo sapiens) (UniProt P49674). Nature of the assay: Inhibition of wild-type human full length CSNK1E (M1 to K416 residues) expressed in Escherichia coli BL21 assessed as residual activity at 1000 nM after 30 mins by Kinomescan method relative to control. In short, it runs like this:
as §2

Assay [12] has as its target Macrophage colony-stimulating factor 1 receptor (Homo sapiens) (UniProt P07333). Nature of the assay: Inhibition of wild-type human partial length CSF1R (I564 to S939 residues) expressed in Escherichia coli BL21 assessed as residual activity at 1000 nM after 30 mins by Kinomescan method relative to control.
The target of assay [13] is Tyrosine-protein kinase BTK (Homo sapiens) (UniProt Q06187). In words: Inhibition of wild-type human full length BTK (M1 to S659 residues) expressed in HEK293 cells assessed as residual activity at 1000 nM after 30 mins by Kinomescan method relative to control. Format: cell-based. In short, it runs like this:
as §2

In assay [14] the test system is Tyrosine-protein kinase ABL1 (Homo sapiens), P00519 [H396P]. In words: Inhibition of human phosphorylated ABL1 H396P mutant (S229 to K512 residues) expressed in HEK293 cells assessed as residual activity at 1000 nM after 30 mins by Kinomescan method relative to control. Format: cell-based. In short, it runs like this: as §2
The target in assay [15] is Ribosomal protein S6 kinase alpha-6 (Homo sapiens) (UniProt Q9UK32). Nature of the assay: Inhibition of wild-type human partial length C-terminal RSK4 kinase domain 2 (I401 to Y711 residues) expressed in Escherichia coli BL21 assessed as residual activity at 1000 nM after 30 mins by Kinomescan method relative to control.
Ribosomal protein S6 kinase alpha-6 (Homo sapiens), sequence (Q9UK32 whole entry, the tested form may be a part): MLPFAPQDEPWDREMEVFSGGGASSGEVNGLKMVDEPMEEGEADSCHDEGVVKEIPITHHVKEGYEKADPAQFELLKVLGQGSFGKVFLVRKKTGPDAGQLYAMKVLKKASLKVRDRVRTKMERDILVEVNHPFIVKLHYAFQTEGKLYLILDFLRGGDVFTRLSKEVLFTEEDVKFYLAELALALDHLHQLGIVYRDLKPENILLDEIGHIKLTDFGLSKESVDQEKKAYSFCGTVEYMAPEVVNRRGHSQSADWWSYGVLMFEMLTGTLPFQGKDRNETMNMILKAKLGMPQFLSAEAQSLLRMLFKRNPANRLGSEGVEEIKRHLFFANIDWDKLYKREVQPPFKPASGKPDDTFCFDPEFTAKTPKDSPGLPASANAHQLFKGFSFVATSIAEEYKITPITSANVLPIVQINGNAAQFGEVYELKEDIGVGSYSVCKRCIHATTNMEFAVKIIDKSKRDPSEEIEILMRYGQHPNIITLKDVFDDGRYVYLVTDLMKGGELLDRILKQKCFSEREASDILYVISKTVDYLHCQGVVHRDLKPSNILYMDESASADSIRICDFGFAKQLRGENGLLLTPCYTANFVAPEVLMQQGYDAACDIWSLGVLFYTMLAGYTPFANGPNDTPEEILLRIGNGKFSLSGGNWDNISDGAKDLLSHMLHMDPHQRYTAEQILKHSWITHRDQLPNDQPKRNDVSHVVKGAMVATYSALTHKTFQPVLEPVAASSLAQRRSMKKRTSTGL
For assay [16], the target named is Tyrosine-protein kinase ZAP-70 (Homo sapiens) (UniProt P43403). In words: Inhibition of wild-type human partial length ZAP70 (D20 to G299 residues) expressed in HEK293 cells assessed as residual activity at 1000 nM after 30 mins by Kinomescan method relative to control. It counts as cell-based.
Tyrosine-protein kinase ZAP-70 (Homo sapiens), sequence (P43403 whole entry, the tested form may be a part): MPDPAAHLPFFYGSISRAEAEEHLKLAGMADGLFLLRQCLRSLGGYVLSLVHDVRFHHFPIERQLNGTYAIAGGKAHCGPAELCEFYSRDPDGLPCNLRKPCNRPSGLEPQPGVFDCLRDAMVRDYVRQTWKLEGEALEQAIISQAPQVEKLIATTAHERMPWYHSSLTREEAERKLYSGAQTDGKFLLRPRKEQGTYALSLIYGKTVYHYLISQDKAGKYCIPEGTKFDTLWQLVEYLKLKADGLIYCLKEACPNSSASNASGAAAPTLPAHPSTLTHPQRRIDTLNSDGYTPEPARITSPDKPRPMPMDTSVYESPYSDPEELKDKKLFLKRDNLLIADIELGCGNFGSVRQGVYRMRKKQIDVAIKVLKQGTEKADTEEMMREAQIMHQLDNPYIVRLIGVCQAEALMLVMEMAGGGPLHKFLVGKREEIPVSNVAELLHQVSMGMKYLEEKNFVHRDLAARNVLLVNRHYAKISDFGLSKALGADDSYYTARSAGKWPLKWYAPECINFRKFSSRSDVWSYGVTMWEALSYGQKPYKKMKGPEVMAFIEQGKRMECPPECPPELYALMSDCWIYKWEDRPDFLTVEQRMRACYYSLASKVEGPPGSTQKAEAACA
Assay [17] has as its target Protein kinase C delta type (Homo sapiens) (UniProt Q05655). In words: Inhibition of wild-type human partial length PRKCD (Q328 to D676 residues) expressed in Escherichia coli BL21 assessed as residual activity at 1000 nM after 30 mins by Kinomescan method relative to control.
The target in assay [18] is Serine/threonine-protein kinase Sgk3 (Homo sapiens) (UniProt Q96BR1). In words: Inhibition of wild-type human partial length SGK3 (M119 to L496 residues) expressed in HEK293 cells assessed as residual activity at 1000 nM after 30 mins by Kinomescan method relative to control. Format: cell-based.
Serine/threonine-protein kinase Sgk3 (Homo sapiens), sequence (Q96BR1 whole entry, the tested form may be a part): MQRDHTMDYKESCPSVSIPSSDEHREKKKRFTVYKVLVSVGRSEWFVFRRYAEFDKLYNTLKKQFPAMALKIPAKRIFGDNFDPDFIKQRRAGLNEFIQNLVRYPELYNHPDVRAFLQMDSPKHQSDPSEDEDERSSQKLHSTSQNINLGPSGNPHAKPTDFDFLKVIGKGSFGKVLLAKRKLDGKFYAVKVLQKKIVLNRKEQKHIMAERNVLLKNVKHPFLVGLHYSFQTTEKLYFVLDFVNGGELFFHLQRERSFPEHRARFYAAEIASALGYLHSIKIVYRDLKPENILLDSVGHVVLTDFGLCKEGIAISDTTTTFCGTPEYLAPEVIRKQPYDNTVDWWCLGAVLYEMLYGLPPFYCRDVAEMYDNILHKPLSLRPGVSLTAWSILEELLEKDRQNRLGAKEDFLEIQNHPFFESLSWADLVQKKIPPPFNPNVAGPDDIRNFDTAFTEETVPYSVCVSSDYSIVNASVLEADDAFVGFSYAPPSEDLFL
Assay [19] addresses Serine/threonine-protein kinase PLK2 (Homo sapiens) (UniProt Q9NYY3). In words: Inhibition of wild-type human partial length PLK2 (H58 to F354 residues) expressed in HEK293 cells assessed as residual activity at 1000 nM after 30 mins by Kinomescan method relative to control. It counts as cell-based.
In assay [20] the target is Serine/threonine-protein kinase LATS2 (Homo sapiens) (UniProt Q9NRM7). In words: Inhibition of wild-type human partial length LATS2 (Q641 to V1088 residues) expressed in HEK293 cells assessed as residual activity at 1000 nM after 30 mins by Kinomescan method relative to control. Format: cell-based.
Serine/threonine-protein kinase LATS2 (Homo sapiens), sequence (Q9NRM7 whole entry, the tested form may be a part): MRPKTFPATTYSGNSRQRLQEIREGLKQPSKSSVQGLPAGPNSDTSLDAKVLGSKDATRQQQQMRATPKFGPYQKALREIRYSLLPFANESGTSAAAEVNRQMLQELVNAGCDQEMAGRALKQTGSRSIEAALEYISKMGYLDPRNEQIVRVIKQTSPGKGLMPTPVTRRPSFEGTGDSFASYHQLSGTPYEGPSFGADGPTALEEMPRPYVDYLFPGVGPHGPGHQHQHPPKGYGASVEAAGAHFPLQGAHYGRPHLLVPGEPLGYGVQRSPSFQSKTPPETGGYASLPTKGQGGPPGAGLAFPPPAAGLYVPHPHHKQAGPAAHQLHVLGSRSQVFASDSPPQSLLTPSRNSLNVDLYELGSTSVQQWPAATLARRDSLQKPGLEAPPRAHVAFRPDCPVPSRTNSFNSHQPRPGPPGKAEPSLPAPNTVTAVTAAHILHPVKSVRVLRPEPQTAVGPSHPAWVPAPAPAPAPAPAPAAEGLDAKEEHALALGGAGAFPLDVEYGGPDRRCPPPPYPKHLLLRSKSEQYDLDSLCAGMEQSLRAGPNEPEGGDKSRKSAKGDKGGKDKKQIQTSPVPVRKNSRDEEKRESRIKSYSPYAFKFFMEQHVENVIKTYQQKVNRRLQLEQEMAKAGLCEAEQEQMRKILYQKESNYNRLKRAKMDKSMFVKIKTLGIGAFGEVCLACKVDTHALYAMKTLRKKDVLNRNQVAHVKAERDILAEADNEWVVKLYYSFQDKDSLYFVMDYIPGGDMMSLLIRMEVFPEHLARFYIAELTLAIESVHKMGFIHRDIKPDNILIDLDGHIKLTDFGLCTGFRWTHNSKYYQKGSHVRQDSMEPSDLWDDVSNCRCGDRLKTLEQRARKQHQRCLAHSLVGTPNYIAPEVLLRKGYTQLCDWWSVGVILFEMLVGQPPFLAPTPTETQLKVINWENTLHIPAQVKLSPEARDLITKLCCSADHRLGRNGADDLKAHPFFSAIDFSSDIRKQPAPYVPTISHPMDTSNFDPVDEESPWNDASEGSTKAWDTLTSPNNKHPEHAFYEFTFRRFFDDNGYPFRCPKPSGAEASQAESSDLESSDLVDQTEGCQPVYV
The target of assay [21] is cAMP-dependent protein kinase catalytic subunit PRKX (Homo sapiens) (UniProt P51817). Nature of the assay: Inhibition of wild-type human partial length PRKX (M1 to F358 residues) expressed in Escherichia coli BL21 assessed as residual activity at 1000 nM after 30 mins by Kinomescan method relative to control.
cAMP-dependent protein kinase catalytic subunit PRKX (Homo sapiens), sequence (P51817 whole entry, the tested form may be a part): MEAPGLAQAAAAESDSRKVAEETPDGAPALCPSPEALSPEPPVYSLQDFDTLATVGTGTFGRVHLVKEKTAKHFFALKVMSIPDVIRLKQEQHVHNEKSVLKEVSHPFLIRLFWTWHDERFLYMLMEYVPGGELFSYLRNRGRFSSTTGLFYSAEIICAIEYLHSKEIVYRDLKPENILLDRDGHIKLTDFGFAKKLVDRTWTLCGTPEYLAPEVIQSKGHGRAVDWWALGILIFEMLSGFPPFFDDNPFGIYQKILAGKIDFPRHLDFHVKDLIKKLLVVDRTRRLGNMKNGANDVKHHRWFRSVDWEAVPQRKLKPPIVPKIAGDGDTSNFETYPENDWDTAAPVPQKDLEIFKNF

Protein kinase C delta type (Homo sapiens), sequence (Q05655 whole entry, looked up, the tested form may be a part): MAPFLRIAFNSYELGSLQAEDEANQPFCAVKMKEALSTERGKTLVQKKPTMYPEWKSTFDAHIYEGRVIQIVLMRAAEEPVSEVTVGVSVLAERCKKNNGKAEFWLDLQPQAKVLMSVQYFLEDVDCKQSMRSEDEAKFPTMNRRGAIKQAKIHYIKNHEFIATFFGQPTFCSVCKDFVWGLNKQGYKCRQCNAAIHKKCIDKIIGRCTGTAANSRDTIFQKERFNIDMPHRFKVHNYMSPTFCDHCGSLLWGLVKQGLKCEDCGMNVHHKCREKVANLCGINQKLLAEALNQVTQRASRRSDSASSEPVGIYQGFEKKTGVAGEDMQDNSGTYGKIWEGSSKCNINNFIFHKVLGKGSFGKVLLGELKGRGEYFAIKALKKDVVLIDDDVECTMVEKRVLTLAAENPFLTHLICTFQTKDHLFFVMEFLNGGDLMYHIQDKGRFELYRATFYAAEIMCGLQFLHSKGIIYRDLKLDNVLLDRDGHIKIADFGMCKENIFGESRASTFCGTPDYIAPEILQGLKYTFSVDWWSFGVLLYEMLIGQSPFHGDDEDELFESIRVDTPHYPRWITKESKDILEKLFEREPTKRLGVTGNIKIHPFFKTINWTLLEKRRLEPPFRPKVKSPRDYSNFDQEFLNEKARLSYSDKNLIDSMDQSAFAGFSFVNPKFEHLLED

Consider `COc1cc(OC)c(Cl)c(N2Cc3cnc(Nc4ccc(F)cc4)nc3N(C3CCN(C(=O)/C=C/CN(C)C)CC3)C2=O)c1Cl`, for which the Activity in assay [1] amounted to 33%; in assay [2], 100%; in [3], 100%; in assay [4] it was 100%; in assay [5], 100%; in assay [6], 96%. The Activity stood at 98% in assay [7]; 88% in assay [8]; 99% in assay [9]; 100% in [10]; 100% in assay [11]; 0.4% in assay [12]. Further, the Activity in assay [13] was determined as 99%; in assay [14], 42%; in [15], 94%; in [16] it was 85%; in assay [17], 93%; in assay [18], 87%. The Activity in assay [19], in assay [20] and in assay [21] was 100% each time.
